Results on 5 molecules are retold here after ChEMBL document CHEMBL3272287, “Synthesis and biological activity of new 2-substituted analogs of fluphenazine” (1976).

Broadly, the ED50 is the dose that gives a 50% effect, or the effect in half of the subjects.

Common to all, as to type: functional
In test [1] the test system is Mus musculus. Briefly: Cataleptogenic potency in iv dosed albino mouse assessed as reversal of imposed position administered 4 doses at quarter log intervals measured 60 to 180 mins post dose. The method, boiled down: (§1)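 Male albino mice (20–25 g), six per dose, given intravenous aqueous solutions (PEG 200 for one analog). Distilled water served as the negative control. About four doses were spaced at quarter-log intervals, chosen from a preliminary gross observation screen. At 60, 120 and 180 min, mice were placed with forepaws elevated 5 cm and each forepaw was scored, maximum 3. Three observers scored the mice. CD50 came from probit analysis, with doses as free base. Relative potency was calculated against fluphenazine as 1.0.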

Test [2] deals with Mus musculus. In words: Cataleptogenic potency in iv dosed albino mouse assessed as reversal of imposed position administered 4 doses at quarter log intervals measured 60 to 180 mins post dose relative to fluphenazine. Summed up:
as §1

Test [3] has as its system Rattus norvegicus. Briefly: Cataleptogenic potency in im dosed albino rat assessed as reversal of imposed position administered 4 doses at quarter log intervals measured 60 to 180 mins post dose. Summed up:
(§2)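 Male albino rats (about 180 g average), groups of six, each given a single intramuscular injection into the gastrocnemius, about 0.1 ml/kg. Saline-injected controls. One observer scored forepaw-elevation catalepsy. CD50 was the dose giving 50% of the maximum catalepsy score (9 of 18 points), estimated by probit analysis. Doses were expressed as free base. Relative potency was calculated against fluphenazine as 1.0.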

The subject of test [4] is Rattus norvegicus. In words: Cataleptogenic potency in im dosed albino rat assessed as reversal of imposed position administered 4 doses at quarter log intervals measured 60 to 180 mins post dose relative to fluphenazine. Summed up: as §2

Consider `N#CC(C#N)=Cc1ccc2c(c1)N(CCCN1CCN(CCO)CC1)c1ccccc1S2`, for which the ED50 in the test on Mus musculus [1] came to 28 µmol/kg. Moreover, the Ratio in the test with Mus musculus [2] came out at 0.078.
`O=[N+]([O-])c1ccc2c(c1)N(CCCN1CCN(CCO)CC1)c1ccccc1S2`: the median effective dose (ED50) with Mus musculus [1] worked out at 2.2 µmol/kg; in the test with Rattus norvegicus [3] it was 0.17 µmol/kg. Further, the Ratio in the test on Mus musculus [2] is given as 0.92; in the test with Rattus norvegicus [4], 3.2.
Regarding `N#Cc1ccc2c(c1)N(CCCN1CCN(CCO)CC1)c1ccccc1S2`, the values for the ED50 in the test with Mus musculus [1] and in the test with Rattus norvegicus [3] were 0.41 µmol/kg and 0.61 µmol/kg, respectively. In addition, the Ratio in the test with Mus musculus [2] turned out to be 0.7; in the test with Rattus norvegicus [4] it was 0.65.
Take `OCCN1CCN(CCCN2c3ccccc3Sc3ccc(C(F)(F)F)cc32)CC1` [FLUPHENAZINE]: the ED50 came out at 0.29 µmol/kg in the test with Mus musculus [1] and 0.39 µmol/kg with Rattus norvegicus [3].
As to `O=[N+]([O-])/C=C/c1ccc2c(c1)N(CCCN1CCN(CCO)CC1)c1ccccc1S2`, in the test with Mus musculus [1], the ED50 is > 57 µmol/kg. For the same molecule, the Ratio in the test with Mus musculus [2] is recorded as <0.011.
